CendR NRP1 mod – modulators of CendR peptide binding to NRP-1, primary screen, biochemical, fluorescence polarization, uHTS; 0.85% of 360,000 active; AID 602438, 2012; Neuropilin-1 (Homo sapiens), O14786; inhibition, % at 25 µM; FAM-RPARPAR peptide binding to NRP-1;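 active means inhibition or corrected inhibition above about 18%, plus a signal ratio from 0.5 to 1.5, limit read from the data, passing the limit was not always enough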
PLC-beta3 inh – human PLC-beta3 inhibitors, primary screen, biochemical, fluorescence; 1-phosphatidylinositol 4,5-bisphosphate phosphodiesterase beta-3 (Homo sapiens), Q01970; Purified PLC-beta3, fluorogenic substrate; inhibition, % at 12.2 µM; 0.18% of 370,000 active; in the data active means inhibition above about 11%;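 further: 0% = median of compound wells on plate and 100% = full blocker control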
proKLK7 act – proKLK7 zymogen activators, primary screen, biochemical, fluorescence intensity; Kallikrein-7 (Homo sapiens), P49862; purified proKLK7, EDANS-DABCYL substrate fluorescence; 100% is mature enzyme control, 0% vehicle; activation, % at 7 µM; 0.9% of 370,000 active;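 active means activation above the mean of all tested compounds plus 3 SD, computed per campaign excluding outliers beyond control limits, cut at about 13% in these data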
Target sequence (P49862 whole entry, looked up): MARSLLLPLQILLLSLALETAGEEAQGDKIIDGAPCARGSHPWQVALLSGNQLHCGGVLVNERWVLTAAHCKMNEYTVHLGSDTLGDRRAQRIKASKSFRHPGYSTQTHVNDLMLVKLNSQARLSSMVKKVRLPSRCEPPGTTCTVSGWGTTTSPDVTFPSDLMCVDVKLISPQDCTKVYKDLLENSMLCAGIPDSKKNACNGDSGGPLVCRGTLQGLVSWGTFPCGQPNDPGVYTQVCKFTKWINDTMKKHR
PLC-gamma1 inh – PLC-gamma1 enzyme inhibitors, primary screen, biochemical, fluorescence, purified enzyme; inhibition, % at 12.2 µM; 1-phosphatidylinositol 4,5-bisphosphate phosphodiesterase gamma-1 (Homo sapiens), P19174; fluorogenic substrate; 0.84% of 370,000 active; in the data active means inhibition above about 9.5%
Tn7 DDE FP – inhibitors of Tn7 peptide binding to fibrin DD(E), primary screen, biochemical, fluorescence polarization, human fibrin, Tn7 probe; Fibrinogen beta chain (Homo sapiens), P02675; FP displacement of FITC-Tn7 peptide from fibrin DD(E); 0% = median of compound wells per plate; inhibition, % at 8.3 µM; 0.13% of 370,000 active;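 active means inhibition above the mean of compounds falling within the control limits plus 3 SD of them, cut at about 14% in these data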;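 further: 0% = plate median of compound wells and 100% = 10 µM Aha-Tn7 peptide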
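assay system = human clot-derived fibrin DD(E) complex | quantity = Fibrin-DD(E) at 2 µM final | timing = 10 min preincubation, 3 h with tracer, room temperature | signal = fluorescence polarization | measure = percent inhibition | benchmarks = high control wells with 10 µM unlabelled Aha-Tn7 peptide (full inhibition) | replicates = singlicate testing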
DDE Tn6 FP inh – inhibitors of Tn6 peptide binding to fibrin DD(E), primary screen, biochemical, fluorescence polarization, human fibrin, Tn6 probe | Fibrinogen beta chain (Homo sapiens), P02675 | Fibrin DD(E) TRITC-Tn6 fluorescence polarization displacement | inhibition, % at 8.3 µM | 0.21% of 370,000 active;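 active means inhibition above a per-campaign cutoff: mean of compounds within control limits plus 3 SD, cut at about 15% in these data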;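 further: 0% = median of all compound wells on the plate and 100% = blocking peptide control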
proKLK7 act conf – proKLK7 zymogen activators, confirmation, biochemical, fluorescence intensity, triplicate. 68% of 3,200 active. activation, % at 7 µM. shares compounds with proKLK7 act. AID 686949, 2013. purified proKLK7, EDANS-DABCYL substrate fluorescence; scaled: vehicle 0, mature enzyme 100;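 active means activation, as change over the incubation, above the mean of all tested compounds plus 3 SD, cut at about 13% in these data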
EDANS interfere – EDANS-DABCYL substrate optical interference, artefact control for kallikrein-7 zymogen activator project, biochemical, fluorescence intensity, high throughput; shares compounds with proKLK7 act; no enzyme, 4 h; solvent 0%, active enzyme control 100%; activation, % at 7 µM; 80% of 3,200 active; AID 686952, 2013;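 active means activation above the all-compound mean plus 3 SD, ignoring values outside control-based bounds, cut at about 4.8% in these data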;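 further: value is the 4 h activation minus the activation read at time zero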
EDANS interf – EDANS fluorescence interference in dose response, no enzyme. shares compounds with proKLK7 act. EDANS-DABCYL peptide fluorescence interference. EC50, µM. 20% of 250 active;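 active means compounds that raise the fluorescence signal in this interference counterscreen, with EC50 at or below 10 µM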;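 further: intact quenched peptide substrate alone read at 355 nm excitation and 520 nm emission; signal is fluorescence gain from T0 to T4 after four hours at room temperature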
The depositor's hits bear a star; i = inactive; . = no result shown. This is a sample that favours compounds with a hit; in the whole collection about 3% have one here.

SMILES | CendR NRP1 mod | PLC-beta3 inh | proKLK7 act | PLC-gamma1 inh | Tn7 DDE FP | DDE Tn6 FP inh | proKLK7 act conf | EDANS interfere | others
CC(=O)Oc1ccc(-c2cc3ccc(OC(C)=O)cc3oc2=O)cc1 | 12 | i | 225* | i | -5 | 5 | 451* | 412*
CCNC(=O)Nc1ccc2c(c1)c(=O)n(C)n2Cc1ccc(Cl)cc1 | -14 | i | 28* | -419 | -2 | -6 | 16* | 26*
CC(C)N(C(=O)[C@H]1C[C@H](CC(=O)NCCN2CCOCC2)C(=O)N2CCc3c([nH]c4cc(-c5ccco5)ccc34)[C@]12C)C(C)C | 2 | -341 | 124* | -282 | 8 | -4 | 120* | 127*
O=c1[nH]c2cc3c(cc2cc1CN(Cc1nnnn1CC1CCCO1)C1CCCCC1)OCO3 (stereo unspecified) | 14 | i | 51* | i | -1 | -9 | -90 | -73
O=C(Nc1ccc(OC(F)(F)F)cc1)Nc1c(-c2ccc(F)cc2)nc2ncccn12 | . | -31 | -3 | -25 | 2 | -6 | . | .
CC(C)(C)C(=O)O[C@@H]1CCC[C@@]2(C(=O)N(Cc3ccccc3)c3ccccc32)[C@H]1NC(=O)CCc1ccccc1 | . | 6 | 0 | 1 | 6 | -3 | . | .
COc1cc(OC)cc(C(=O)NC2CCCN(Cc3ccc(Cl)cc3)C2)c1 (stereo unspecified) | 7 | -1 | 0 | 0 | 1 | 5 | . | .
COC(=O)[C@H]1C[C@@]2(n3ccc4ccccc43)c3ccccc3N[C@H]2N1 | . | -4 | 0 | -4 | -2 | 3 | . | .
COc1ccc(C2C3=C(CCCC3=O)Nc3nc(C(F)(F)F)nn32)cc1OC (stereo unspecified) | -8 | -8 | 15* | -8 | 2 | 3 | 43* | 58*
Cc1cc(=O)oc2cc(O)ccc12 | -2 | i | 99* | i | -7 | 2 | 63* | 64*
CCc1cc2c(=O)nc3n(c2s1)Cc1ccccc1/C3=C(/O)c1ccccc1Cl | -24 | -385 | 13* | -334 | 1 | -3 | 16* | 23*
CN1CC=C2C(C#N)=C(N)C(C#N)(C#N)C(Cc3ccccc3)C2C1 (stereo unspecified) | -6 | -453 | 24* | -371 | 9 | 4 | 12 | 9.3*
c1ccc(-c2ccccc2C2Cc3nnccc3CN2)cc1 (stereo unspecified) | . | -5 | 0 | -1 | -4 | 4 | . | .
OCc1ccccc1-c1nc(NCC2CC2)nc2ccsc12 | 6 | -472 | 15* | -380 | -4 | -3 | -18 | 6.9*
COc1ccc2nccc(C(N)=O)c2c1 | 0 | i | 13* | -431 | 4 | -2 | 26* | 26*
COc1ccc(-c2coc3cc(O)c(OC)cc3c2=O)cc1 | 9 | i | 13* | i | 5 | 0 | 67* | 54*
CCOc1ccc(NC(=O)c2ccc(NC(=O)c3cn4c5c(c(N6CCN(C)CC6)c(F)cc5c3=O)OCC4C)cc2)cc1 (stereo unspecified) | 16 | -206 | 43* | -222 | -3 | 1 | 10 | 8.4*
Cc1cccc(-n2ncc3c(NC(C)C)ncnc32)c1 | -4 | -3 | -1 | -2 | -5 | -3 | . | .
CC1=CC(c2ccccc2)n2nc(N3C(=O)C4CC=CCC4C3=O)nc2N1 (stereo unspecified) | -7 | i | 113* | i | 0 | -3 | 211* | 191*
CCOCCCn1c(=N)c(C(=O)NCCN2CCOCC2)cc2c(=O)n3cccc(C)c3nc21 | -14 | -340 | 45* | -257 | -2 | -5 | 14* | 3 | EDANS interf=>70
O=C(O)c1cnccn1 | -6 | -1 | 0 | 2 | 4 | -7 | . | .
C=CCn1c(=O)c(C#N)cc2c(=O)n3ccccc3nc21 | 2 | i | 39* | -426 | 5 | -1 | 67* | 83*
C[C@@H]1ON(C)[C@H]2C[C@H]3c4[nH]c5ccccc5c4CCN3C(=O)[C@@H]12 | -16 | -310 | 15* | -241 | -11 | 4 | 3 | 2
COC(=O)c1cc(N2CCN(C)CC2)nc2ccccc12 | 78 | i | 61* | -396 | 11 | 2 | 15* | 13*
C[C@H](O)[C@@H]1CN2CCc3ccc(N4CCOCC4)cc3[C@@H]2C[C@@H]1N(C)C(=O)c1ccco1 | . | -11 | 0 | -15 | 8 | 7 | . | .
SMILES | CendR NRP1 mod | PLC-beta3 inh | proKLK7 act | PLC-gamma1 inh | Tn7 DDE FP | DDE Tn6 FP inh | proKLK7 act conf | EDANS interfere | others
Cc1cc(C)cc(N(CC(=O)NC2CCC(C)CC2)S(=O)(=O)c2ccccc2)c1 (stereo unspecified) | . | -4 | 0 | -1 | -3 | 0 | . | .
CC1CCN(CC(=O)Nc2ccccc2C(=O)NC2CC2)CC1 | -6 | -2 | 1 | -1 | 3 | -6 | . | .
Cc1c(CC(=O)N2CCN(C(=O)C3COc4ccccc4O3)CC2)c(=O)oc2cc(O)ccc12 (stereo unspecified) | 72* | i | 58* | i | 0 | -8 | 74* | 75*
CCOc1ccc(-n2c(SCC(=O)Nc3ccc(S(=O)(=O)Nc4cc(C)nc(C)n4)cc3)nnc2-c2cccc(C)c2)cc1 | . | 3 | 0 | 2 | -14 | -5 | . | .
Cc1ccc(Cn2cc(CN(C3CC3)S(=O)(=O)c3ccccc3Br)nn2)cc1 | . | -1 | 0 | 0 | -2 | 9 | . | .
CNC(=O)C(=O)Nc1ccc(C)cc1C | 6 | 0 | 0 | 1 | -3 | 1 | . | .
COC(=O)[C@H](CC1(c2cn(S(=O)(=O)CC[Si](C)(C)C)c3ccccc23)C(=O)Nc2ccccc21)NC(=O)OC(C)(C)C (stereo partly specified) | . | -27 | . | -20 | 1 | -2 | . | .
CC1(C(=O)NCc2ccccc2)CSCC(=O)N1CCc1c[nH]c2ccccc12 (stereo unspecified) | -1 | 2 | 0 | 2 | -2 | 3 | . | .
CC(C)C[C@@H]1COc2cc(N3CCCC3)ccc2S(=O)(=O)N1C | . | 0 | -1 | 1 | -15 | 4 | . | .
COc1ccc(OC)c(/C=N\NC(=O)c2c(C)nc3cc(C)ccn23)c1 | 1 | i | 16* | i | -1 | 2 | 24* | -10 | EDANS interf=>70
Cc1cc(C)c2c(N)c(C(=O)Nc3ccccc3Br)sc2n1 | -7 | i | 179* | i | 3 | -1 | 124* | 56*

Source: PubChem BioAssay
